# Measured values gathered from unrelated publications.
# Compare with care: the assays were run in different laboratories.
Structure (SMILES),method,sample,time,pH,logD
Cc1c(C(=O)NN2CCCCC2)nc(-c2ccc(Cl)cc2Cl)n1-c1ccc(OS(=O)(=O)CCC(C)C)cc1,shake flask,aqueous buffer,,pH 7.4,5.3
CNC(=O)[C@H](Cc1c[nH]cn1)NC(=O)CN(CCCc1ccccc1)CC(=O)O,shake flask,PBS,2 h,pH 7.4,-1.36
Cc1c(C(=O)NN2CCCCC2)nc(-c2ccc(Cl)cc2Cl)n1-c1ccc(OS(=O)(=O)CCCF)cc1,shake flask,aqueous buffer,,pH 7.4,4.15
CN1CCN(c2ccc3nc(-c4ccc5nc(-c6ccc(OCCCC(=O)Nc7ccc(CC(CN(CCN(CC(=O)O)CC(=O)O)CC(=O)O)N(CC(=O)O)CC(=O)O)cc7)cc6)[nH]c5c4)[nH]c3c2)CC1 (stereo not shown),shake flask,PBS,,pH 7.4,-0.5
O=C(O)CN(CCCc1ccccc1)CC(=O)N[C@@H](Cc1c[nH]cn1)C(=O)NCc1ccccc1,shake flask,PBS,2 h,pH 7.4,-0.58
Cc1c(C(=O)N[C@H]2CCCC[C@H]2N)nc(-c2ccc(Cl)cc2Cl)n1-c1ccc(OS(=O)(=O)CCC(F)(F)F)cc1 (racemic),shake flask,aqueous buffer,,pH 7.4,3.35
CC(C)CN(C[C@@H](O)[C@H](Cc1ccccc1)NC(=O)O[C@H]1CO[C@H]2OCC[C@H]21)S(=O)(=O)c1ccc(N)cc1,shake flask,PBS,,pH 5,2.8
CN1C(C(=O)Nc2ccccn2)=C(O)c2ccccc2S1(=O)=O,shake flask,aqueous buffer,48 h,pH 7.4,-0.31
N#Cc1c[nH]c2c(C(=O)N3CCN(CCc4ccc(F)cc4)CC3)cccc12,shake flask,aqueous buffer,,pH 7.4,3.5
Cc1c(C(=O)N[C@@H]2CCCC[C@H]2O)nc(-c2ccc(Cl)cc2Cl)n1-c1ccc(OS(=O)(=O)CCC(F)(F)F)cc1 (relative stereo),shake flask,aqueous buffer,,pH 7.4,> 4.4
COC(=O)[C@H](Cc1c[nH]cn1)NC(=O)CN(CCCc1ccccc1)CC(=O)O,shake flask,PBS,2 h,pH 7.4,-0.78
C[C@]1(C(=O)O)CSC(c2ccc(OCCCCCCO)cc2O)=N1,shake flask,aqueous buffer,,pH 7.4,0.21
O=C(O)c1ccc(-n2nc(-c3ccccc3O)nc2-c2ccccc2O)cc1,shake flask,PBS,,pH 7.4,0.9
Cc1c(C(=O)NC2CCC(O)CC2)nc(-c2ccc(Cl)cc2Cl)n1-c1ccc(OS(=O)(=O)CCC(F)(F)F)cc1 (stereo not shown),shake flask,aqueous buffer,,pH 7.4,4.2
CCCCc1nc2c(N)nc3ccccc3c2n1Cc1ccc(CN)cc1,shake flask,PBS,,pH 7.4,0.42
N#CCc1ccccc1C#Cc1ccc(CCC(=O)O)c(F)c1,shake flask,PBS,,pH 7.4,1.41
Fc1ccc(Nc2c(-c3ccccn3)nc3ccc(C4CC4)cn23)cc1,,,,pH 7.4,2.9
C[C@]1(C(=O)O)CSC(c2ccc(OCCCCCC(=O)O)cc2O)=N1,shake flask,aqueous buffer,,pH 7.4,-1.9
COc1cc2c(cc1OC)CN(CCCCn1ccc3c(OCC[18F])cccc31)C2,shake flask,aqueous buffer,,pH 7.4,2.43
CCOCc1nc2c(N)nc3ccccc3c2n1CC(C)(C)O,shake flask,PBS,,pH 7.4,1.14
Cc1c(C(=O)Nc2ccc(C(F)(F)F)nc2)nc(-c2ccc(Cl)cc2Cl)n1-c1ccc(OS(=O)(=O)CCC(F)(F)F)cc1,shake flask,aqueous buffer,,pH 7.4,> 4.9
CCCc1cc2c(N3CCn4c(nnc4C(F)(F)F)C3)nc(OCC[18F])nc2s1,shake flask,aqueous buffer,,pH 7.4,2.06
CN1CCN(c2ccc3[nH]c(-c4ccc5[nH]c(-c6ccc(O)cc6)nc5c4)nc3c2)CC1,shake flask,PBS,,pH 7.4,2.2
Cc1c(C(=O)NN2CCCCC2)nc(-c2ccc(Cl)cc2Cl)n1-c1ccc(OS(=O)(=O)CCC(C)(C)C)cc1,shake flask,aqueous buffer,,pH 7.4,> 5.8
COC(=O)CN(CCCc1ccccc1)CC(=O)N[C@@H](Cc1c[nH]cn1)c1nc(C)no1,shake flask,PBS,2 h,pH 7.4,1.52
CCC1=C(C)c2cc3[nH]c(cc4[nH]c(cc5nc(cc1n2)C(C)=C5CC)c(C)c4CC)c(CC)c3C,shake flask,aqueous buffer,,pH 9,1.42
Cc1c(C(=O)N[C@H]2CCC[C@H](O)C2)nc(-c2ccc(Cl)cc2Cl)n1-c1ccc(OS(=O)(=O)CCC(F)(F)F)cc1 (relative stereo),shake flask,aqueous buffer,,pH 7.4,4.6
CNC(=O)[C@H](Cc1c[nH]cn1)NC(=O)CN(CC(=O)O)Cc1ccccc1,shake flask,PBS,2 h,pH 7.4,-2.29
